According to ChEMBL document CHEMBL4680253, “Hybrids of MEK inhibitor and NO donor as multitarget antitumor drugs” (Eur J Med Chem, 2020):
Calls of active or inactive are those of the source. No cut-off for these calls is given here.

Columns and labels:
[1] = Prodrug release in human HCT-116 cells assessed as increase in intracellular NO level at 100 uM measured after 2 hr by DAF-FM DA reagent based laser confocal scanning microscopy; details: hct-116, 2 h
MDA-MB-231 [2] = experiment: Induction of apoptosis in human MDA-MB-231 cells assessed as necrotic cells at 10 uM incubated for 24 hrs by AnnexinV-FITC and propidium iodide staining based flow cytometry (reference value: 1.084%); type: functional
[3] = target: T1, Dual specificity mitogen-activated protein kinase kinase; MEK1/2 (Homo sapiens) (UniProt P36507+Q02750); experiment: Inhibition of MEK in human A549 cells assessed as reduction in ERK phosphorylation at 1 uM incubated for 2 hrs by Western blot analysis; type: cell-based
In short: (§1)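 A549 cells in RPMI-1640 with 10% FBS, treated 2 h. Cells lysed in RIPA with protease/phosphatase inhibitors on ice for 20 min. Equal protein run on 4-20% SDS-PAGE and blotted to PVDF. Membranes blocked in 5% milk, then probed overnight at 4 °C with rabbit mAbs to pMEK, MEK, pERK and ERK, followed by HRP secondary. GAPDH used as loading control.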

MDA-MB-231 [4] = experiment: Induction of apoptosis in human MDA-MB-231 cells assessed as necrotic cells at 1 uM incubated for 24 hrs by AnnexinV-FITC and propidium iodide staining based flow cytometry (reference value: 1.084%); type: functional
[5] = target: T1, Dual specificity mitogen-activated protein kinase kinase; MEK1/2 (Homo sapiens); experiment: Inhibition of MEK in human MDA-MB-231 cells assessed as reduction in ERK phosphorylation at 10 uM incubated for 4 hrs by Western blot analysis; type: cell-based
In short: (§2)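 MDA-MB-231 in RPMI-1640 with 10% FBS. Dose series at 1, 3 and 10 µM for 2 h or 24 h; time course at 1 µM or 10 µM over several time points. RIPA lysates with protease/phosphatase inhibitors, equal protein on 4-20% SDS-PAGE, PVDF transfer, 5% milk block. Probed overnight at 4 °C for pMEK, MEK, pERK and ERK, then HRP secondary.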

[6] = target: T1, Dual specificity mitogen-activated protein kinase kinase; MEK1/2 (Homo sapiens); experiment: Inhibition of MEK in human MDA-MB-231 cells assessed as reduction in MEK phosphorylation at 10 uM incubated for 2 hrs by Western blot analysis; type: cell-based
In short: as §2

[7] = target: T1, Dual specificity mitogen-activated protein kinase kinase; MEK1/2 (Homo sapiens); experiment: Inhibition of MEK in human MDA-MB-231 cells assessed as reduction in MEK phosphorylation at 10 uM incubated for 4 hrs by Western blot analysis; type: cell-based
In short: as §2

[8] = target: T1, Dual specificity mitogen-activated protein kinase kinase; MEK1/2 (Homo sapiens); experiment: Inhibition of MEK in human A549 cells assessed as reduction in ERK phosphorylation incubated for 2 hrs by Western blot analysis; type: cell-based; details: dose 1-10 µM
In short: as §1

HL-60 = experiment: Antiproliferative activity against human HL60 cells harboring NRAS […] mutant assessed as inhibition of cell viability after 96 hrs by Celltiter-Glo assay; type: functional, cell-based; details: HL-60, 96 h
MDA-MB-231 [9] = experiment: Induction of apoptosis in human MDA-MB-231 cells assessed as viable cells at 1 uM incubated for 24 hrs by AnnexinV-FITC and propidium iodide staining based flow cytometry (reference value: 90.962%); type: functional; details: read-out: Activity
[10] = target: T1, Dual specificity mitogen-activated protein kinase kinase; MEK1/2 (Homo sapiens); experiment: Inhibition of MEK in human MDA-MB-231 cells assessed as reduction in ERK phosphorylation at 10 uM incubated for 2 hrs by Western blot analysis; type: cell-based
In short: as §2

MDA-MB-231 [11] = experiment: Induction of apoptosis in human MDA-MB-231 cells assessed as late apoptotic cells at 10 uM incubated for 24 hrs by AnnexinV-FITC and propidium iodide staining based flow cytometry (reference value: 3.54%); type: functional
[12] = target: T1, Dual specificity mitogen-activated protein kinase kinase; MEK1/2 (Homo sapiens); experiment: Inhibition of MEK in human A549 cells assessed as reduction in MEK phosphorylation incubated for 2 hrs by Western blot analysis; type: cell-based; details: dose 1-10 µM
In short: as §1

Vero = experiment: Cytotoxicity against African green monkey Vero cells assessed as reduction in cell viability after 96 hrs by Celltiter-Glo assay; type: cell-based; details: Chlorocebus sabaeus
In short: (§3)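 Cells kept at 37 °C in humidified 5% CO2 with 10% FBS; Vero in DMEM, HL7702 in RPMI-1640. Compounds added to plated cells and incubated 96 h at 37 °C. Viability read by CellTiter-Glo reagent added directly to the wells. IC50 fitted from the readings.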

MDA-MB-231 [13] = experiment: Induction of apoptosis in human MDA-MB-231 cells assessed as late apoptotic cells at 1 uM incubated for 24 hrs by AnnexinV-FITC and propidium iodide staining based flow cytometry (reference value: 3.54%); type: functional
[14] = target: T1, Dual specificity mitogen-activated protein kinase kinase; MEK1/2 (Homo sapiens); experiment: Inhibition of MEK in human A549 cells assessed as reduction in MEK phosphorylation at 10 uM incubated for 2 hrs by Western blot analysis; type: cell-based
In short: as §1

MDA-MB-231 [15] = experiment: Induction of apoptosis in human MDA-MB-231 cells assessed as early apoptotic cells at 10 uM incubated for 24 hrs by AnnexinV-FITC and propidium iodide staining based flow cytometry (reference value: 4.4%); type: functional
[16] = target: T1, Dual specificity mitogen-activated protein kinase kinase; MEK1/2 (Homo sapiens); experiment: Inhibition of MEK in human A549 cells assessed as reduction in ERK phosphorylation by Western blot analysis; type: cell-based; details: TDE = time-dependent effect
In short: as §1

[17] = target: T1, Dual specificity mitogen-activated protein kinase kinase; MEK1/2 (Homo sapiens); experiment: Inhibition of MEK in human MDA-MB-231 cells assessed as reduction in MEK phosphorylation at 1 to 10 uM incubated for 24 hrs by Western blot analysis; type: cell-based; details: dose 1-10 µM
In short: as §2

A549 = experiment: Antiproliferative activity against human A549 cells harboring KRAS G12S mutant assessed as inhibition of cell viability after 96 hrs by Celltiter-Glo assay; type: functional, cell-based; details: A549, 96 h
[18] = target: T1, Dual specificity mitogen-activated protein kinase kinase; MEK1/2 (Homo sapiens); experiment: Inhibition of MEK in human MDA-MB-231 cells assessed as reduction in ERK phosphorylation at 1 to 10 uM incubated for 24 hrs by Western blot analysis; type: cell-based; details: dose 1-10 µM
In short: as §2

MDA-MB-231 [19] = experiment: Antiproliferative activity against human MDA-MB-231 cells harboring KRAS G13D/BRAF G464V mutant assessed as inhibition of cell viability after 96 hrs by Celltiter-Glo assay; type: functional, cell-based; details: MDA-MB-231, 96 h
MDA-MB-231 [20] = experiment: Induction of apoptosis in human MDA-MB-231 cells assessed as early apoptotic cells at 1 uM incubated for 24 hrs by AnnexinV-FITC and propidium iodide staining based flow cytometry (reference value: 4.4%); type: functional
L02 = experiment: Cytotoxicity against human HL7702 cells assessed as reduction in cell viability after 96 hrs by Celltiter-Glo assay; type: cell-based; details: L02, 96 h
In short: as §3

[21] = target: T1, Dual specificity mitogen-activated protein kinase kinase; MEK1/2 (Homo sapiens); experiment: Inhibition of MEK in human A549 cells assessed as reduction in MEK phosphorylation by Western blot analysis; type: cell-based; details: TDE = time-dependent effect
In short: as §1

HCT-116 = experiment: Antiproliferative activity against human HCT116 cells harboring KRAS G13D mutant assessed as inhibition of cell viability after 96 hrs by Celltiter-Glo assay; type: functional, cell-based; details: HCT-116, 96 h
MDA-MB-231 [22] = experiment: Induction of apoptosis in human MDA-MB-231 cells assessed as viable cells at 10 uM incubated for 24 hrs by AnnexinV-FITC and propidium iodide staining based flow cytometry (reference value: 90.962%); type: functional; details: read-out: Activity
[23] = Antiproliferative activity against human A375 cells harboring BRAF V600E mutant assessed as inhibition of cell viability after 96 hrs by Celltiter-Glo assay; type: functional, cell-based, A375/R; details: A-375, 96 h
[24] = target: T1, Dual specificity mitogen-activated protein kinase kinase; MEK1/2 (Homo sapiens); experiment: Inhibition of MEK in human MDA-MB-231 cells assessed as reduction in ERK phosphorylation at 1 to 10 uM incubated for 2 hrs by Western blot analysis; type: cell-based; details: dose 1-10 µM
In short: as §2

[25] = target: T1, Dual specificity mitogen-activated protein kinase kinase; MEK1/2 (Homo sapiens); experiment: Inhibition of MEK in human MDA-MB-231 cells assessed as reduction in MEK phosphorylation at 1 to 10 uM incubated for 2 hrs by Western blot analysis; type: cell-based; details: dose 1-10 µM
In short: as §2

[26] = target: T1, Dual specificity mitogen-activated protein kinase kinase; MEK1/2 (Homo sapiens); experiment: Inhibition of MEK in human MDA-MB-231 cells assessed as reduction in MEK phosphorylation incubated for 2 hrs by Western blot analysis; type: cell-based; details: dose 0.1-10 µM
[27] = target: T1, Dual specificity mitogen-activated protein kinase kinase; MEK1/2 (Homo sapiens); experiment: Inhibition of MEK in human MDA-MB-231 cells assessed as reduction in ERK phosphorylation at 1 uM incubated for <=1 hr by Western blot analysis; type: cell-based; details: time hrs <=1
In short: as §2

[28] = target: T1, Dual specificity mitogen-activated protein kinase kinase; MEK1/2 (Homo sapiens); experiment: Inhibition of MEK in human MDA-MB-231 cells assessed as reduction in ERK phosphorylation incubated for 2 hrs by Western blot analysis; type: cell-based; details: dose 0.1-10 µM
[29] = target: T1, Dual specificity mitogen-activated protein kinase kinase; MEK1/2 (Homo sapiens); experiment: Inhibition of MEK in human MDA-MB-231 cells assessed as reduction in ERK phosphorylation at 1 uM by Western blot analysis; type: cell-based; details: time 1-6 hrs, TDE = time-dependent effect
In short: as §2

[30] = target: T1, Dual specificity mitogen-activated protein kinase kinase; MEK1/2 (Homo sapiens); experiment: Inhibition of MEK in human MDA-MB-231 cells assessed as reduction in MEK phosphorylation at 1 uM incubated for <=1 hr by Western blot analysis; type: cell-based; details: time hrs <=1
In short: as §2

[31] = target: T1, Dual specificity mitogen-activated protein kinase kinase; MEK1/2 (Homo sapiens); experiment: Inhibition of MEK in human MDA-MB-231 cells assessed as reduction in MEK phosphorylation at 1 uM by Western blot analysis; type: cell-based; details: time 1-6 hrs, TDE = time-dependent effect
In short: as §2

T1 sequence (P36507 whole entry, looked up): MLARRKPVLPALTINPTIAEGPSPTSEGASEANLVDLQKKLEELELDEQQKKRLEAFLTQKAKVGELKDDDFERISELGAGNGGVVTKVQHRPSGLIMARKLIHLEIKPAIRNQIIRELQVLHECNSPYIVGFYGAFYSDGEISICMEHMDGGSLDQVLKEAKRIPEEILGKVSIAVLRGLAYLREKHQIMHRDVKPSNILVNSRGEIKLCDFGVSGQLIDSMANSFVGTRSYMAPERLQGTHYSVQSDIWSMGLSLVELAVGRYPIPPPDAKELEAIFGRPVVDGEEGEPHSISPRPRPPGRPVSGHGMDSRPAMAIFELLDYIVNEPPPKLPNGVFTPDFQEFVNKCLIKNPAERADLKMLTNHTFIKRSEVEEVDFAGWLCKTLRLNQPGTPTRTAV
T1 sequence (Q02750 whole entry, looked up): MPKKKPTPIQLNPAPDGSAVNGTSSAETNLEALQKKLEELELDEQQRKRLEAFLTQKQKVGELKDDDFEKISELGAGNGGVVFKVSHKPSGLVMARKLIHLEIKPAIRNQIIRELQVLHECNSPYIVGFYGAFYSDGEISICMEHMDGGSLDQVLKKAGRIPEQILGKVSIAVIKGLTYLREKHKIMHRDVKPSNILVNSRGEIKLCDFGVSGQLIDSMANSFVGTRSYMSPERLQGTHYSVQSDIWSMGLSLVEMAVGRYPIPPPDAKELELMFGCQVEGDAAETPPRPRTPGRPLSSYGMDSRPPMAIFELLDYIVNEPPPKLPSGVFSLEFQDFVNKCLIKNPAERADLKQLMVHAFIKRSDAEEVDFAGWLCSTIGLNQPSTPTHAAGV

Row | Compound | Drug metabolism [1] | Activity (MDA-MB-231 [2]) | inhibition [3] | Activity (MDA-MB-231 [4]) | IC50 (HL-60) | viability at 1 µM (MDA-MB-231 [9]) | Activity (MDA-MB-231 [11]) | IC50 (Vero) | Activity (MDA-MB-231 [13]) | inhibition [14] | Activity (MDA-MB-231 [15]) | IC50 (A549) | IC50 (MDA-MB-231 [19]) | Activity (MDA-MB-231 [20]) | IC50 (L02) | IC50 (HCT-116) | viability at 10 µM (MDA-MB-231 [22]) | IC50 [23] | inhibition [24] | inhibition [25] | further results
1 | CNS(=O)(=O)Nc1cccc(Cc2c(C)c3ccc(OCCOc4no[n+]([O-])c4S(=O)(=O)c4ccccc4)cc3oc2=O)c1F | Metabolite_Detected | 14.737% | Active | 3.613% | 0.53 µM | 68% | 5.11% | 4.34 µM | 8.15% | Active | 22.9% | 1.1 µM | 0.093 µM | 20.2% | 2.78 µM | 0.67 µM | 57.2% | 0.33 µM | – | – | inhibition [5]: 100%; inhibition [6]: Active; inhibition [7]: 100%; inhibition [8]: Dose-dependent effect; inhibition [10]: Active; inhibition [12]: Dose-dependent effect; inhibition [16]: Tde; inhibition [17]: Active; inhibition [18]: Active; inhibition [21]: Tde
2 | CNS(=O)(=O)Nc1nccc(Cc2c(C)c3ccc(Oc4ncccn4)cc3oc2=O)c1F [AVUTOMETINIB] | Metabolite_Notdetected | 0.57% | Active | 0.87% | 0.006 µM | 88.8% | 2.37% | > 50 µM | 1.92% | Active | 7.32% | 1.24 µM | 0.17 µM | 8.45% | 17.3 µM | 0.053 µM | 89.7% | 0.017 µM | Active | Active | –
3 | CNS(=O)(=O)Nc1cccc(Cc2c(C)c3ccc(OCCCOc4no[n+]([O-])c4S(=O)(=O)c4ccccc4)cc3oc2=O)c1F | Metabolite_Detected | 14.729% | – | 8.443% | – | 61.2% | 6.87% | 21.1 µM | 7.65% | – | 24.7% | 1.35 µM | 0.034 µM | 22.6% | 5.62 µM | 0.64 µM | 53.7% | – | Active | Active | inhibition [26]: Dose-dependent effect; inhibition [27]: Active; inhibition [28]: Dose-dependent effect; inhibition [29]: Tde; inhibition [30]: Active; inhibition [31]: Tde
